Data as given in ChEMBL document CHEMBL1765073, “Synthesis and structure-activity relationship studies of urea-containing pyrazoles as dual inhibitors of cyclooxygenase-2 and soluble epoxide hydrolase” (J Med Chem, 2011).
Active and inactive are the calls of the source. The calls are words filed in the database; no cut-off is given here.

How the values were obtained:
[1] = target: T1, Prostaglandin G/H synthase 1 (Ovis aries) (UniProt P05979); assay: Inhibition of ovine COX-1 at 100 uM after 2 mins by fluorescence assay
T1 sequence (whole entry): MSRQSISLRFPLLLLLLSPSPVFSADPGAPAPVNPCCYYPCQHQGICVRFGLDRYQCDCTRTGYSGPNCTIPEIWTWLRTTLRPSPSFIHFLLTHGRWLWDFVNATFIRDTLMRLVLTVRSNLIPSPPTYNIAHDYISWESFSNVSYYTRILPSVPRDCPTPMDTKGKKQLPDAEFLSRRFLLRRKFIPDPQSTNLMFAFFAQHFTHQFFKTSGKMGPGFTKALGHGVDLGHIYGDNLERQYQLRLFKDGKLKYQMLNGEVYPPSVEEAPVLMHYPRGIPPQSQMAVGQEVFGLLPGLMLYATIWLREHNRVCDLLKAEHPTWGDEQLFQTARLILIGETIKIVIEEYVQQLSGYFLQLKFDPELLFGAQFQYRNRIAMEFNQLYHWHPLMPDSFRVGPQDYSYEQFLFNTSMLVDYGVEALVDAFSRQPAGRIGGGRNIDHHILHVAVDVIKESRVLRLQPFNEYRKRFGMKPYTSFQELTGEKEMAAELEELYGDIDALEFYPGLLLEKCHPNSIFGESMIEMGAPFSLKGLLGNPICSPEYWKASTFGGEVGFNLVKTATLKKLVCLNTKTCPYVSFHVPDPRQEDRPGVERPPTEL
In short: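 Ovine COX-1 was tested in a fluorescent kit assay in 100 mM Tris-HCl, pH 8.0, with heme and ADHP substrate. Inhibitor was added at a final 100 µM, then the reaction was started with arachidonic acid for 2 min at room temperature. Resorufin was read at ex 535/em 590 nm, and % inhibition was taken against a no-inhibitor control.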

[2] = Half life in Sprague-Dawley rat at 1 mg/kg, po; format: ADME, organism-based; set-up: dose 1 mg/kg, route oral; details: in vivo
In short: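 Male Sprague-Dawley rats (8 weeks, 250–300 g, n = 4) were dosed orally at 1 mg/kg in oleic-ester-rich triglyceride with 10% PEG 400. Tail-vein blood (10 µL) was taken at 0–24 h, mixed with water and stored at −80 °C. Drug was quantified by LC/MS/MS, and t1/2 came from non-compartmental analysis of each rat.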

[3] = tested on: Rattus norvegicus; assay: Antiallodynic activity in Sprague-Dawley rat von Frey hair mechanically-stimulated inflammatory pain model assessed as reversal of LPS-induced decrease in paw withdrawal latency at 10 mg/kg, sc administered 60 mins before LPS challenge
[4] = target: T2, Polyunsaturated fatty acid 5-lipoxygenase (Homo sapiens) (UniProt P09917); assay: Inhibition of human 5-lipoxygenase at 10 uM
T2 sequence (whole entry): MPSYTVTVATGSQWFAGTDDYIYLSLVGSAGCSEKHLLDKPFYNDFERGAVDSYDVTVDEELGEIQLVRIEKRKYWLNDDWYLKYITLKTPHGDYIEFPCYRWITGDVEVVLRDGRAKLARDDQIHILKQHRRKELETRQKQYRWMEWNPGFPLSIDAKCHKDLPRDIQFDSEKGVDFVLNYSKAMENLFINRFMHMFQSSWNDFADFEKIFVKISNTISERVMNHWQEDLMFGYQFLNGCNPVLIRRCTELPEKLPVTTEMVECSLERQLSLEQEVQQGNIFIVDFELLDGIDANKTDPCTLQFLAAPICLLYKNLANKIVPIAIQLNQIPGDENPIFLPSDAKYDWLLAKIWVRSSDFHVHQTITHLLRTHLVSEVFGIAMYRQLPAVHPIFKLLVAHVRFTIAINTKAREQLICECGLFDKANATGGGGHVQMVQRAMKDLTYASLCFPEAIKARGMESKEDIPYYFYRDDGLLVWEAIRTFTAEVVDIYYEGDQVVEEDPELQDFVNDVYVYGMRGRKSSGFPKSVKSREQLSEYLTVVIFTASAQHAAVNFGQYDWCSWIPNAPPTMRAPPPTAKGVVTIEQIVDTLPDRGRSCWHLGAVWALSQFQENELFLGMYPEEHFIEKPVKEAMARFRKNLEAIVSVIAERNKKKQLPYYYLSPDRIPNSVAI

[5] = tested on: Rattus norvegicus; assay: Toxicity in Sprague-Dawley rat von Frey hair mechanically-stimulated […] pain model assessed as overt signs of behavioral changes at 10 mg/kg, sc after 9 hrs; format: organism-based; set-up: dose 10 mg/kg, route subcutaneous; details: in vivo
In short: (§1)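 Male Sprague-Dawley rats treated s.c. (10 mg/kg, PEG400 vehicle) in the LPS von Frey study were observed over nine hours on the test day. Animals were checked for behavioral changes and for acute signs such as lacrimation, porphyrin exudation, frozen or hunched posture, gasping or chattering.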

[6] = tested on: U-937; assay: Cytotoxicity against human U937 cells; format: cell-based
[7] = tested on: Rattus norvegicus; assay: Toxicity in Sprague-Dawley rat von Frey hair mechanically-stimulated […] pain model assessed as acute observable symptoms of toxicity at 10 mg/kg, sc after 9 hrs; format: organism-based; set-up: dose 10 mg/kg, route subcutaneous; details: in vivo; in short: as §1

Row | inhibition [1] [%] | Structure (SMILES) | further results
1 | 15 | NS(=O)(=O)c1ccc(-n2nc(CCCNC(=O)Nc3ccc(Cl)cc3)cc2-c2ccccc2)cc1 | 
2 | 3 | CS(=O)(=O)c1ccc(-n2nc(CNC(=O)NC3CCCCCC3)cc2-c2ccccc2)cc1 | 
3 | 16 | NS(=O)(=O)c1ccc(-n2nc(CCCNC(=O)Nc3ccccc3)cc2-c2ccccc2)cc1 | 
4 | 7 | NS(=O)(=O)c1ccc(-n2nc(CCCNC(=O)NC34CC5CC(CC(C5)C3)C4)cc2-c2ccccc2)cc1 | 
5 | 27 | NS(=O)(=O)c1ccc(-n2nc(CCCNC(=O)Nc3cccc(C(F)(F)F)c3)cc2-c2ccccc2)cc1 | 
6 | 10 | NS(=O)(=O)c1ccc(-n2nc(CCCNC(=O)NC3CCCCCC3)cc2-c2ccccc2)cc1 | 
7 | 23 | NS(=O)(=O)c1ccc(-n2nc(CCCNC(=O)Nc3ccc(C(F)(F)F)cc3)cc2-c2ccccc2)cc1 | Activity [5]: Non-toxic; Activity [3]: Active; inhibition [4]: 83%; Activity [6]: Non-toxic; Activity [7]: Non-toxic

Further lines, the compound ahead of its results:

Row | Structure (SMILES) | inhibition [1] [%] | further results
8 | NS(=O)(=O)c1ccc(-n2nc(CCCNC(=O)Nc3ccc(OC(F)(F)F)cc3)cc2-c2ccccc2)cc1 | 14 | half-life [2]: 12 h
9 | Cc1ccc(-c2cc(CCCNC(=O)Nc3cccc(C(F)(F)F)c3)nn2-c2ccc(S(N)(=O)=O)cc2)cc1 | 12 | 
10 | CS(=O)(=O)c1ccc(-n2nc(CNC(=O)Nc3cccc(C(F)(F)F)c3)cc2-c2ccccc2)cc1 | 8 | 
11 | NS(=O)(=O)c1ccc(-n2nc(NC(=O)Nc3cccc(C(F)(F)F)c3)cc2-c2ccccc2)cc1 | 34 | 
12 | Cc1ccc(-c2cc(C(F)(F)F)nn2-c2ccc(S(N)(=O)=O)cc2)cc1 |  | Activity [3]: Active; inhibition [4]: 80%
13 | CS(=O)(=O)c1ccc(-n2nc(CCCNC(=O)Nc3cccc(C(F)(F)F)c3)cc2-c2ccccc2)cc1 | 6 | 
14 | CC(C)(C)c1cc(CNC(=O)Nc2cccc(C(F)(F)F)c2)nn1-c1ccc(S(C)(=O)=O)cc1 | 2 | 
15 | NS(=O)(=O)c1ccc(-n2nc(CCNC(=O)Nc3cccc(C(F)(F)F)c3)cc2-c2ccccc2)cc1 | 22 | 
16 | CS(=O)(=O)c1ccc(-n2nc(CNC(=O)Nc3ccc(C(F)(F)F)cc3)cc2-c2ccccc2)cc1 | 11 | 
17 | CS(=O)(=O)c1ccc(-n2nc(CNC(=O)Nc3ccc(OC(F)(F)F)cc3)cc2-c2ccccc2)cc1 | 10 | 
18 | O=C(NC12CC3CC(CC(C3)C1)C2)N[C@H]1CC[C@H](Oc2ccc(C(=O)O)cc2)CC1 | 25 | Activity [3]: Active
19 | NS(=O)(=O)c1ccc(-n2nc(CNC(=O)Nc3cccc(C(F)(F)F)c3)cc2-c2ccccc2)cc1 | 17 | 
20 | CS(=O)(=O)c1ccc(-n2nc(CNC(=O)NC34CC5CC(CC(C5)C3)C4)cc2-c2ccccc2)cc1 | 13 | 
21 | CC(C)c1cccc(C(C)C)c1NC(=O)NCCCc1cc(-c2ccccc2)n(-c2ccc(S(N)(=O)=O)cc2)n1 | 6 | 
